The test system of one assay is HL-60. The assay can be described thus: Transglutaminase activity in HL-60 cdm-1 cells. It is filed as functional, cell-based. The following applies: Homo sapiens. Summed up: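 Log-phase cells in RPMI 1640 with insulin/transferrin/selenide were pretreated with 1.25% DMSO for 18 h, then resuspended with retinoid or 0.1% ethanol control for 24 h. Lysate Tgase was measured as Ca2+-dependent [3H]putrescine conjugation to N,N-dimethylcasein.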

Assay [1] addresses T1, Retinoic acid receptor RXR-alpha (Homo sapiens, UniProt P19793).
T1 sequence (P19793 whole entry): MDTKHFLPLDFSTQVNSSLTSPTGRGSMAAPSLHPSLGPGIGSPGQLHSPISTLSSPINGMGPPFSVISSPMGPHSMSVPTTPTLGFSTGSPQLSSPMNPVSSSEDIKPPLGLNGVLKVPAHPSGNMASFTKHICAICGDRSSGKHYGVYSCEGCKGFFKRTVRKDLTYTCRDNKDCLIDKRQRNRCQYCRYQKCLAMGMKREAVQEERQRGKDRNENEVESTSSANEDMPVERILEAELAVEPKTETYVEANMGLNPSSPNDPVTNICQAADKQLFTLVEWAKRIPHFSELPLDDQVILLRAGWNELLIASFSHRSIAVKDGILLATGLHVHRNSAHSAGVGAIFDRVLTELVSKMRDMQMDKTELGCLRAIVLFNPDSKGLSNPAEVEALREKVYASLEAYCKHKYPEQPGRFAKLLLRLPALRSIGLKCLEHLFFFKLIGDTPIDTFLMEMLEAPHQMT
As to the kind of experiment: Transcriptional activation of Retinoid X receptor RXR alpha.

The species entered for assay [2] is Mus musculus. The assay can be described thus: Inhibition of tumor-promoter-induced ornithine decarboxylase in TPA-treated female hairless mice. It is filed as functional. Summed up:
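Retinoids were applied dorsally in 100 μL acetone 1 h before TPA (40 nmol/mouse in acetone). Mice were killed 4 h later, epidermis scraped after 55 °C for 30 s, and homogenate supernatant assayed for ODC by 14CO2 release (benzethonium hydroxide trap). Activity was normalized to protein.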

Assay [3] is filed under the species Mus musculus. The assay can be described thus: In vitro inhibition of chondrogenesis in mouse embryo limb bud cells. It is filed as functional, cell-based. The essentials: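 Micromass cultures of day 11 mouse embryo forelimb bud cells (trypsin-EDTA dissociated, 200 000 cells/spot) in Eagle's MEM + 10% FBS. Retinoids 0.01 ng/mL–10 μg/mL (0.03 nM–30 μM) were added 24 h after plating, with ethanol vehicle (<1%). Cultures ended at 96 h, formalin/cetylpyridinium fixed, and cartilage nodules counted by image scan. Four replicates per concentration; IC50 from logarithmic curve fit.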

Assay [4] deals with T2, Retinoic acid receptor gamma (Homo sapiens, UniProt P13631).
T2 sequence (P13631 whole entry): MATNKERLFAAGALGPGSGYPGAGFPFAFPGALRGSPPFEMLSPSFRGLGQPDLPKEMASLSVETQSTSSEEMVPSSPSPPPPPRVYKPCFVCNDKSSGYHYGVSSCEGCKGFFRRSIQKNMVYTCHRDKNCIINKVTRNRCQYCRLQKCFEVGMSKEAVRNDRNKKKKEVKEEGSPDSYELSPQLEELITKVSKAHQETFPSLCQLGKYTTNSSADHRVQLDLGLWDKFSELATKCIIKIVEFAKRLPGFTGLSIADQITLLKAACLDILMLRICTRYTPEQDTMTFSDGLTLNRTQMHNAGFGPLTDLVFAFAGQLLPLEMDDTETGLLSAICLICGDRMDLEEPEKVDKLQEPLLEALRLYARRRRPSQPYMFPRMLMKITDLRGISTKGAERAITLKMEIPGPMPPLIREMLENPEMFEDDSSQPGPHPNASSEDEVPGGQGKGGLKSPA
The assay can be described thus: Transcriptional activation of Retinoic acid receptor RAR gamma.

Assay [5] addresses T3, Retinoic acid receptor alpha (Homo sapiens, UniProt P10276).
T3 sequence (P10276 whole entry): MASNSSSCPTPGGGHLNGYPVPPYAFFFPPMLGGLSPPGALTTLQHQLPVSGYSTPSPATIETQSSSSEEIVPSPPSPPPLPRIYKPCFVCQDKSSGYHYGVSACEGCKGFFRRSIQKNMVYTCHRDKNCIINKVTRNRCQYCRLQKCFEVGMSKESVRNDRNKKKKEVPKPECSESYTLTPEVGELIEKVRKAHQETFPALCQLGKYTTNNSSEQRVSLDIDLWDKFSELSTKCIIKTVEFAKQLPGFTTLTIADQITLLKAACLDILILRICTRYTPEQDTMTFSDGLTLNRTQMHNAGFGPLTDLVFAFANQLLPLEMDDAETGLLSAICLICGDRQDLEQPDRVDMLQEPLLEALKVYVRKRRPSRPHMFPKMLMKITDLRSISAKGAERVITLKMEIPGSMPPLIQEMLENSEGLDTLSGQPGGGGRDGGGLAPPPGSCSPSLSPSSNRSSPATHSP
As to the kind of experiment: Transcriptional activation of Retinoic acid receptor RAR alpha.

In assay [6] the target is T4, Retinoic acid receptor beta (Homo sapiens, UniProt P10826).
T4 sequence (P10826 whole entry): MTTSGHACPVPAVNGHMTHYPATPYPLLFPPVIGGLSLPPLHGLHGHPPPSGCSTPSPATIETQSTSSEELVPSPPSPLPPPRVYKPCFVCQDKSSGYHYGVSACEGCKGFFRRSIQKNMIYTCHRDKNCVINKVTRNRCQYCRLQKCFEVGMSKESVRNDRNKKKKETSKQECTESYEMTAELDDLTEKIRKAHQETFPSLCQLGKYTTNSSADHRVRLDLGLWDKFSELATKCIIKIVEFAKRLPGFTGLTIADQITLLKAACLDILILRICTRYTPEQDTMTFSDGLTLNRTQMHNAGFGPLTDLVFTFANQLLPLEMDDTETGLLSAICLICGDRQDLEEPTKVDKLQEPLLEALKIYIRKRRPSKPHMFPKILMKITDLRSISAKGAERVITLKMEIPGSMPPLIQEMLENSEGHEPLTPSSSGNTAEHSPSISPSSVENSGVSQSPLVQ
The assay can be described thus: Transcriptional activation of Retinoic acid receptor RAR beta.

Experimental findings from ChEMBL document CHEMBL1128479, “Synthesis and structure-activity relationships of stilbene retinoid analogs substituted with heteroaromatic carboxylic acids” (J Med Chem, 1995) are described below.

A value given as a limit tells only on which side of the number the result lay.

For `C/C(=C\c1ccc(C(=O)O)cc1)c1ccc2c(c1)C(C)(C)CCC2(C)C`, the EC50 in the assay with HL-60 is > 1000 nM; in assay [1] it was > 10000 nM. This compound also registered an IC80 in the assay filed under Mus musculus [2] of 0.08 nmol. The compound also came in with an IC50 in the assay listed under Mus musculus [3] of 0.06 nM.

`C/C(=C\c1csc(C(=O)O)c1)c1cc2c(cc1C)C(C)(C)CCC2(C)C`: the EC50 in assay [4] was > 10000 nM; in assay [5] it was > 10000 nM; in assay [1], 112 nM; in assay [6], 1080 nM.

In the assay on HL-60, `C/C(=C\c1ccc(C(=O)O)cc1)c1cc2c(cc1C)C(C)(C)CCC2(C)C` registered an EC50 of 10 nM. In the assay filed under Mus musculus [2], this compound came in with an IC80 of 1.2 nmol. Further, the midpoint of inhibition in the assay filed under Mus musculus [3], the IC50, lay at 8 nM.

Take `C/C(=C\c1ccc(C(=O)O)s1)c1cc2c(cc1C)C(C)(C)CCC2(C)C`: the EC50 was 37 nM in assay [4]; 5 nM with HL-60; > 10000 nM in assay [5]; 11 nM in assay [1]; 23 nM in assay [6]. The same compound yielded an IC80 in the assay listed under Mus musculus [2] of 5.4 nmol. Moreover, in the assay filed under Mus musculus [3], the IC50 was found to be 15 nM.

`C/C(=C\c1ccc(C(=O)O)cn1)c1cc2c(cc1C)C(C)(C)CCC2(C)C`: the EC50 in assay [4] is 374 nM; in assay [5], 2690 nM; in assay [1] it was 105 nM; in assay [6], 21 nM.

For the compound `C/C(=C\c1cc(C(=O)O)cs1)c1cc2c(cc1C)C(C)(C)CCC2(C)C`, the EC50 in assay [4] was > 10000 nM; in the assay on HL-60 it was 20 nM; in assay [5] it was > 10000 nM; in assay [1], 201 nM; in assay [6], > 10000 nM. Further, in the assay filed under Mus musculus [2], the IC80 is > 300 nmol. Moreover, in the assay listed under Mus musculus [3], inhibition was half-maximal at 63 nM (IC50).

Take `C/C(=C\c1cccc(C(=O)O)c1)c1cc2c(cc1C)C(C)(C)CCC2(C)C`: the EC50 in assay [4], in assay [5], in assay [1] and in assay [6] was > 10000 nM throughout.

For the compound `C/C(=C\c1ccc(C(=O)O)o1)c1cc2c(cc1C)C(C)(C)CCC2(C)C`, the EC50 in assay [4] is > 10000 nM; in assay [5], > 10000 nM; in assay [1], 592 nM; in assay [6], > 10000 nM.

In the assay on HL-60, `CC1=C(/C=C/C(C)=C\C=C\C(C)=C\C(=O)O)C(C)(C)CCC1` [ALITRETINOIN] had an EC50 of 2 nM. The compound further registered an IC80 in the assay filed under Mus musculus [2] of 3.6 nmol. Half-maximal inhibition in the assay listed under Mus musculus [3] (IC50) was put at 58 nM.

Take `CC1=C(/C=C/C(C)=C/C=C/C(C)=C/C(=O)O)C(C)(C)CCC1` [TRETINOIN]: a half-maximal effect in the assay on HL-60 (EC50) was put at 5 nM. The IC80 in the assay filed under Mus musculus [2] was 1.4 nmol. Also, it took 31 nM to reach half-maximal inhibition in the assay filed under Mus musculus [3] (IC50).

Usually EC50 stands for the concentration needed to bring the measured effect to its halfway point. Broadly, the IC50 is the point on the concentration scale where inhibition reaches its midpoint.
